Test results from ChEMBL document CHEMBL1153016, “Dopamine- and tyramine-based derivatives of triazenes: activation by tyrosinase and implications for prodrug design” (Eur J Med Chem, 2009).

T1: Tyrosinase (Agaricus bisporus) (UniProt O42713)
T1 sequence (whole entry): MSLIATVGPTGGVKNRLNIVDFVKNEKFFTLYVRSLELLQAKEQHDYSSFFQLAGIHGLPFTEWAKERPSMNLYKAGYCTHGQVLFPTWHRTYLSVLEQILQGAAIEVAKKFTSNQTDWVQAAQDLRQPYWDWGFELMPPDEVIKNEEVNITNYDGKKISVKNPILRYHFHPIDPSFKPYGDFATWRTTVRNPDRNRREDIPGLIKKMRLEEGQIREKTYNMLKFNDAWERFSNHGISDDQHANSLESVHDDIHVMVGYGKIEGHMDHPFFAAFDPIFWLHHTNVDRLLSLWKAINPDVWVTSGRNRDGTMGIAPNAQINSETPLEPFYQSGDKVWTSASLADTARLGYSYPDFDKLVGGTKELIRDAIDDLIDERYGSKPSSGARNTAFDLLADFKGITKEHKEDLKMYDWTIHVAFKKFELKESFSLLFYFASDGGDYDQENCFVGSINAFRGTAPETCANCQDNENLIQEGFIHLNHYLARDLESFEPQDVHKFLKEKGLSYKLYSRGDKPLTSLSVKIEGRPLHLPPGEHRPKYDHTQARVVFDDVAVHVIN


Legend:
[1] = Apparent partition coefficient in phosphate buffer of pH 7.4 by HPLC analysis; format: physicochemical
How it was run: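 Log Pexp measured at room temperature in 1-octanol/pH 7.4 phosphate buffer, phases mutually pre-saturated. Compound dissolved in octanol and shaken 30 min to equilibrium. Each phase analysed by HPLC, octanol phase first diluted 1:10 in acetonitrile. P taken as the ratio of octanol to buffer peak area.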

[2] = target: T1, Tyrosinase (Agaricus bisporus); assay: Binding affinity to Mushroom tyrosinase assessed as compound turnover by HPLC analysis
How it was run: (§1)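 Mushroom tyrosinase at 100U/mL in pH 7.4 phosphate buffer (2.4 mL) with DMSO (0.6 mL), 37 °C. Prodrug added from 10^-2 M stock, final substrate 5 x 10^-5 M, incubated with gentle stirring. Consumption followed by HPLC with UV at 300 nm, giving half-life of activation. Km and Vmax determined; turnover number derived from Vmax.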

tyrosinase = assay: Stability assessed as half life at 50 uM by HPLC analysis in presence of mushroom tyrosinase; format: ADME; how it was run: as §1
[3] = Chemical stability in phosphate buffer of pH 7.4 at 10 uM by HPLC analysis; format: physicochemical; details: pH 7.4, 10 µM
How it was run: (§2)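 Hydrolysis at 37 °C in pH 7.4 PBS containing 20% DMSO, substrate 10^-5 M. Aliquots analysed by reversed-phase HPLC with UV at 300 nm to give half-life.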

Plasma = assay: Stability in 80% human plasma at 10 uM by HPLC analysis; format: ADME, cell-free
How it was run: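 Pooled heparinised human plasma from healthy donors, stored at –70 °C, diluted to 80% (v/v) with pH 7.4 isotonic phosphate buffer. Substrate 10^-5 M, incubated at 37 °C. At intervals, 200 µL aliquots quenched in 400 µL acetonitrile and centrifuged; supernatant analysed by HPLC for substrate and products to give half-life.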

Homo sapiens = species: Homo sapiens; assay: Stability assessed as hydrolytic half life in 80% human plasma at 10 uM by HPLC analysis
[4] = Chemical stability of the assessed as hydrolytic half life in phosphate buffer of pH 7.4 at 10 uM by HPLC analysis; format: physicochemical; how it was run: as §2
[5] = Ratio of chemical stability in phosphate buffer of pH 7.4 to chemical stability in human plasma; format: ADME
[6] = substrate: CCOC(=O)c1ccc(/N=N/N(C)C(=O)NCCc2ccc(O)c(O)c2)cc1; assay: (§3) Activity at mushroom tyrosinase; details: Agaricus bisporus; how it was run: as §1
[7] = substrate: CN(/N=N/c1ccc(C#N)cc1)C(=O)NCCc1ccc(O)cc1; assay: as §3; details: Agaricus bisporus; how it was run: as §1

| Molecule | logD [1] | Activity [2] | half-life at 50 µM (tyrosinase) | Stability [3] | Stability (Plasma) | half-life at 10 µM (Homo sapiens) | half-life at 10 µM [4] | Ratio [5] | also measured |
| --- | --- | --- | --- | --- | --- | --- | --- | --- | --- |
| CN(/N=N/c1ccc(C#N)cc1)C(=O)NCCc1ccc(O)cc1 | 2.89 | 0.6 s⁻¹ | 0.197 h | 15 days | 2 days | – | – | – | – |
| CC(=O)c1ccc(/N=N/N(C)C(=O)NCCc2ccc(O)c(O)c2)cc1 | 3.24 | – | 0.165 h | – | – | 9.3 h | 15.1 h | 1.5 | – |
| Cc1ccc(/N=N/N(C)C(=O)NCCc2ccc(O)cc2)cc1 | 3.9 | – | 0.303 h | – | 2 days | – | 364 h | – | – |
| CCOC(=O)c1ccc(/N=N/N(C)C(=O)NCCc2ccc(O)c(O)c2)cc1 | 3.78 | 6 s⁻¹ | 0.102 h | – | – | 14.7 h | 20.8 h | 1.5 | – |
| CCOC(=O)c1ccc(/N=N/N(C)C(=O)NCCc2ccc(O)cc2)cc1 | 3.96 | – | 0.215 h | 15 days | – | 71.5 h | – | – | – |
| CC(=O)c1ccc(/N=N/N(C)C(=O)NCCc2ccc(O)cc2)cc1 | 3.25 | – | 0.217 h | 15 days | 2 days | – | – | – | – |
| NCCc1ccc(O)c(O)c1 | – | 439 s⁻¹ | – | – | – | – | – | – | – |
| NCCc1ccc(O)cc1 | – | 25.9 s⁻¹ | – | – | – | – | – | – | – |
| Cc1ccc(/N=N/N(C)C(=O)NCCc2ccc(O)c(O)c2)cc1 | 4.17 | – | 0.14 h | 2 days | – | 5.66 h | – | 1.5 | – |
| Tyrosinase (Agaricus bisporus), O42713 (protein) MSLIATVGPTGGVKNRLNIVDFVKNEKFFTLYVRSLELLQAKEQHDYSSFFQLAGIHGLPFTEWAKERPSMNLYKAGYCTHGQVLFPTWHRTYLSVLEQILQGAAIEVAKKFTSNQTDWVQAAQDLRQPYWDWGFELMPPDEVIKNEEVNITNYDGKKISVKNPILRYHFHPIDPSFKPYGDFATWRTTVRNPDRNRREDIPGLIKKMRLEEGQIREKTYNMLKFNDAWERFSNHGISDDQHANSLESVHDDIHVMVGYGKIEGHMDHPFFAAFDPIFWLHHTNVDRLLSLWKAINPDVWVTSGRNRDGTMGIAPNAQINSETPLEPFYQSGDKVWTSASLADTARLGYSYPDFDKLVGGTKELIRDAIDDLIDERYGSKPSSGARNTAFDLLADFKGITKEHKEDLKMYDWTIHVAFKKFELKESFSLLFYFASDGGDYDQENCFVGSINAFRGTAPETCANCQDNENLIQEGFIHLNHYLARDLESFEPQDVHKFLKEKGLSYKLYSRGDKPLTSLSVKIEGRPLHLPPGEHRPKYDHTQARVVFDDVAVHVIN | – | – | – | – | – | – | – | – | Km [6]: 710 µM; Vmax [6]: 0.31 mM/min; Km [7]: 310 µM; Vmax [7]: 0.03 mM/min |
